ChEMBL document CHEMBL1135464, “3-Aryl-2-quinolone derivatives: synthesis and characterization of in vitro and in vivo antitumor effects with emphasis on a new therapeutical target connected with cell migration” (J Med Chem, 2002)
pIC50: −log10 of the molar value.

Legend:
[1] = test system: PC-3; test: Cytotoxicity against prostate cell line PC-3 using MTT colorimetric assay; format: functional, cell-based; conditions: Homo sapiens
Summary of the method: (§1)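 Human tumour lines from ATCC were grown at 37 °C in sealed dishes in MEM with 5% FCS. Cells were seeded at 40000 cells/mL in 96-well plates and left 24 h to plate. Each drug was then tested at six concentrations from 10^-5 to 10^-9 M. Growth was read by colorimetric MTT assay.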

[2] = test system: A549; test: Cytotoxicity against A549 nonsmall lung cell line using MTT colorimetric assay; format: functional, cell-based; conditions: Homo sapiens; summary of the method: as §1
[3] = test system: J82; test: Cytotoxicity against J82 bladder cell lines using MTT colorimetric assay; format: functional, cell-based; conditions: Homo sapiens; summary of the method: as §1
[4] = test system: HCT-15; test: Cytotoxicity against HCT-15 colon cell line using MTT colorimetric assay; format: functional, cell-based; conditions: Homo sapiens; summary of the method: as §1
[5] = test system: A-427; test: Cytotoxicity against A-427 nonsmall lung cell line using MTT colorimetric assay; format: functional, cell-based; conditions: Homo sapiens; summary of the method: as §1
[6] = test system: T47D; test: Cytotoxicity against Breast cancer cell line T-47D using MTT colorimetric assay; format: functional, cell-based; conditions: Homo sapiens; summary of the method: as §1
[7] = test system: U-87 MG; test: Cytotoxicity against U-87 MG glioblastomas using MTT colorimetric assay; format: functional, cell-based, U-87MG ATCC; conditions: Homo sapiens; summary of the method: as §1
[8] = test system: U373 MG; test: Cytotoxicity against U-373 MG glioblastomas using MTT colorimetric assay; format: functional, cell-based, U-373MG ATCC; conditions: Homo sapiens; summary of the method: as §1
[9] = test system: MCF7; test: Cytotoxicity against Breast cancer cell line MCF-7 using MTT colorimetric assay; format: functional, cell-based; conditions: Homo sapiens; summary of the method: as §1
[10] = Evaluated in vivo for maximum tolerated dose and found to be nontoxic; format: ADME, organism-based
[11] = test system: LoVo; test: Cytotoxicity measured on LoVo colon cell line using MTT colorimetric assay; format: functional, cell-based; conditions: Homo sapiens; summary of the method: as §1
[12] = test system: T-24; test: Cytotoxicity against T24 bladder cell lines using MTT colorimetric assay; format: functional, cell-based; conditions: Homo sapiens; summary of the method: as §1
[13] = test system: A 172; test: Cytotoxicity against A-172 glioblastomas using MTT colorimetric assay; format: functional, cell-based; conditions: Homo sapiens; summary of the method: as §1

| Structure (SMILES) | pIC50 [1] | pIC50 [2] | pIC50 [3] | pIC50 [4] | pIC50 [5] | pIC50 [6] | pIC50 [7] | pIC50 [8] | pIC50 [9] | MTD [10] [mg/kg] | pIC50 [11] | pIC50 [12] | pIC50 [13] |
| --- | --- | --- | --- | --- | --- | --- | --- | --- | --- | --- | --- | --- | --- |
| Cn1c(=O)c(-c2ccc(O)cc2)cc2c(O)cc(O)cc21 | < 5.00 | < 5.00 | < 5.00 | < 5.00 | < 5.00 | < 5.00 | < 5.00 | < 5.00 | < 5.00 | 160 | < 5.00 | < 5.00 | < 5.00 |
| Oc1ccc(-c2cc3c(O)cc(O)cc3nc2O)cc1 | < 5.00 | < 5.00 | < 5.00 | < 5.00 | < 5.00 | < 5.00 | < 5.00 | < 5.00 | < 5.00 | 160 | < 5.00 | < 5.00 | < 5.00 |
| COc1ccc(-c2cc3cccc(OC)c3nc2O)cc1 | < 5.00 | < 5.00 | < 5.00 | < 5.00 | < 5.00 | < 5.00 | < 5.00 | < 5.00 | < 5.00 | 160 | < 5.00 | < 5.00 | < 5.00 |
| COc1ccc(-c2cc3c(OC)cc(OC)cc3n(CCC#N)c2=O)cc1 | < 5.00 | < 5.00 | < 5.00 | < 5.00 | < 5.00 | < 5.00 | < 5.00 | < 5.00 | < 5.00 | 160 | < 5.00 | < 5.00 | < 5.00 |
| CC(=O)Oc1ccc(-c2cc3c(OC(C)=O)cc(OC(C)=O)cc3n(C)c2=O)cc1 | < 5.00 | < 5.00 | < 5.00 | < 5.00 | < 5.00 | < 5.00 | < 5.00 | < 5.00 | < 5.00 | 160 | < 5.00 | < 5.00 | < 5.00 |
| COc1ccc(-c2cc3c(OC)cc(OC)cc3n(C)/c2=N\Nc2ccccn2)cc1 | < 5.00 | < 5.00 | < 5.00 | < 5.00 | < 5.00 | < 5.00 | < 5.00 | < 5.00 | < 5.00 | 160 | < 5.00 | < 5.00 | < 5.00 |
| COc1cc(OC)c2cc(-c3ccc(O)cc3)c(=O)n(C)c2c1 | < 5.00 | < 5.00 | < 5.00 | < 5.00 | < 5.00 | < 5.00 | < 5.00 | < 5.00 | < 5.00 | 160 | < 5.00 | < 5.00 | < 5.00 |
| COc1ccc(-c2cc3c(OC)cc(OC)cc3n(CC(=O)O)c2=O)cc1 | < 5.00 | < 5.00 | < 5.00 | < 5.00 | < 5.00 | < 5.00 | < 5.00 | < 5.00 | < 5.00 | 160 | < 5.00 | < 5.00 | < 5.00 |
| COc1ccc(-c2cc3c(OC)cc(OC)cc3n(CCN(C)C)c2=O)cc1 | < 5.00 | < 5.00 | < 5.00 | < 5.00 | < 5.00 | < 5.00 | < 5.00 | < 5.00 | < 5.00 | 160 | < 5.00 | < 5.00 | < 5.00 |
| CCOC(=O)Cn1c(=O)c(-c2ccc(OC)cc2)cc2c(OC)cc(OC)cc21 | < 5.00 | < 5.00 | < 5.00 | < 5.00 | < 5.00 | < 5.00 | < 5.00 | < 5.00 | < 5.00 | 160 | < 5.00 | < 5.00 | < 5.00 |
| COc1ccc(-c2cc3c(OC)cc(OC)cc3nc2O)cc1 | – | – | – | – | – | – | – | – | – | 160 | – | – | – |
| COc1ccc(-c2cc3c(OC)cc(OC)cc3n(C)/c2=N\Nc2ccccc2)cc1 | < 5.00 | < 5.00 | < 5.00 | < 5.00 | < 5.00 | < 5.00 | < 5.00 | < 5.00 | < 5.00 | 160 | < 5.00 | < 5.00 | < 5.00 |
